The source made the active and inactive calls. The rule behind the calls is not given here.

In ChEMBL document CHEMBL5331142, “Novel 1,4-Dihydropyridines as Specific Binders and Activators of SIRT3 Impair Cell Viability and Clonogenicity and Downregulate Hypoxia-Induced Targets in Cancer Cells” (J Med Chem, 2023) one finds Activity data, which are given here for two molecules.

Assay [1] concerns the target T1, NAD-dependent protein deacetylase sirtuin-2 (Homo sapiens) (UniProt Q8IXJ6).
T1 sequence (whole entry): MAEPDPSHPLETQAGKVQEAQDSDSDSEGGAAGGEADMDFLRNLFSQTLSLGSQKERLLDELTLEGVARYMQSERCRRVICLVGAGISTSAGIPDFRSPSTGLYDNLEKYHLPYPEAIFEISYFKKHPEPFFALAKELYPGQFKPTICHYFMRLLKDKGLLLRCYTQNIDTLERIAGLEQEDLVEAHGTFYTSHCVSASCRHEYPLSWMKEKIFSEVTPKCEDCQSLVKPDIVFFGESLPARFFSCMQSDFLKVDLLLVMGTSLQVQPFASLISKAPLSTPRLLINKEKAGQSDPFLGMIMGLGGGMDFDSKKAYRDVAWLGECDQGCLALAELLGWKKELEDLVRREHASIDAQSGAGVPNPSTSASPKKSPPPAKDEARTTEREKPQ
Nature of the assay: Activation of N-terminal his-tagged human SIRT2 (43 to 356 residues) expressed in Escherichia coli at 10 uM using p53-acK381 as substrate in presence of NAD+ by NADH oxidation-coupled enzymatic assay.

Assay [2] relates to MDA-MB-231. Nature of the assay: Downregulation of COL1A2 gene expression in human MDA-MB-231 cells at 50 uM incubated for 48 hrs by qRT-PCR analysis. The format is functional, cell-based. Put shortly: (§1)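 MDA-MB-231 cells treated with 50 μM compound for 48 h under normoxia, DMSO vehicle control. qRT-PCR quantified by the 2(−ΔCt) method as fold of control, mean ± SEM. Three independent experiments.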
Background: Real-time PCR tracks product formation cycle by cycle.

The subject of assay [3] is CAL-62. Nature of the assay: Downregulation of EPAS-1 expression in human CAL-62 cells at 50 uM incubated for 48 hrs under hypoxia condition by Western blot analysis. In kind it is functional, cell-based. Put shortly: (§2)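 CAL-62 or MDA-MB-231 cells made hypoxic with 200 μM CoCl2 for 24 h, then treated with 50 μM compound for 48 h with CoCl2 retained. Lysates (15 or 50 μg protein) immunoblotted for HIF-1α, EPAS-1 or CA-IX with ACTB, ECL detection. 3-TYP (1 μM) as control.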

Assay [4] concerns MDA-MB-231. Nature of the assay: Downregulation of ZEB1 gene expression in human MDA-MB-231 cells at 50 uM incubated for 48 hrs under hypoxia condition by qRT-PCR analysis. The format is functional, cell-based. The gist of the method:
(§3)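 MDA-MB-231 cells pretreated with 200 μM CoCl2 to induce hypoxia, then exposed to 50 μM compound for 48 h with CoCl2 maintained. qRT-PCR by the 2(−ΔCt) method vs DMSO control, mean ± SEM. Four independent experiments.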

For assay [5], the target named is NAD-dependent protein deacylase sirtuin-5, mitochondrial (Homo sapiens) (UniProt Q9NXA8). Nature of the assay: Activation of N-terminal his-tagged human SIRT5 (34 to 302 residues) expressed in Escherichia coli at 10 uM using p53-acK381 as substrate in presence of NAD+ by NADH oxidation-coupled enzymatic assay.
Chain of NAD-dependent protein deacylase sirtuin-5, mitochondrial (Homo sapiens) (Q9NXA8 37-310 limits assumed): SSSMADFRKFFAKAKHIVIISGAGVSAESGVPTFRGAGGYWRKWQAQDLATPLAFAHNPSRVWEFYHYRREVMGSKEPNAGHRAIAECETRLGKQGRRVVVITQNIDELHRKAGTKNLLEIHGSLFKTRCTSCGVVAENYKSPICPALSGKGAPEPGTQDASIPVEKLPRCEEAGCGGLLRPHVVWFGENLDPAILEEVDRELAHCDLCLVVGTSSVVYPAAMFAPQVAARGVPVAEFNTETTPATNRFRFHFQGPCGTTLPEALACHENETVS
For assay [6], the system named is MDA-MB-231. Nature of the assay: Downregulation of SLUG gene expression in human MDA-MB-231 cells at 50 uM incubated for 48 hrs under hypoxia condition by qRT-PCR analysis. The format is functional, cell-based. Put shortly: as §3
For assay [7], the target named is T2, NAD-dependent protein deacetylase sirtuin-3, mitochondrial (Homo sapiens) (UniProt Q9NTG7).
T2 sequence (whole entry): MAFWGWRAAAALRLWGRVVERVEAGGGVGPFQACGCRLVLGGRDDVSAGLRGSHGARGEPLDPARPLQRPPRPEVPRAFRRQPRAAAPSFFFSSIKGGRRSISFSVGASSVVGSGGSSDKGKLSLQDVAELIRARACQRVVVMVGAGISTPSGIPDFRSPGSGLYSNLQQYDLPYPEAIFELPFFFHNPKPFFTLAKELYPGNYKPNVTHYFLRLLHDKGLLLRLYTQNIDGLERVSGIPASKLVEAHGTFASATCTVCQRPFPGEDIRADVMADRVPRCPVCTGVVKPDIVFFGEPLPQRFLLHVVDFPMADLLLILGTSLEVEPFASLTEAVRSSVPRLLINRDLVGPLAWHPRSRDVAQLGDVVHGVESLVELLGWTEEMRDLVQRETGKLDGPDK
Nature of the assay: Activation of human SIRT3 overexpressing in human MDA-MB-231 cells assessed as increase in GDH activity at 50 uM incubated for 4 hrs by absorbance assay. In kind it is cell-based. The following applies: filed as activator. The gist of the method: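 MDA-MB-231 cells exposed 4 h to 50 μM compound. 10^6 cells lysed in GDH assay buffer for 10 min on ice. Supernatant mixed with developer and glutamate, incubated 3 min at 37 °C, absorbance read at 450 nm with buffer blank subtracted. SIRT3-overexpressing MDA-MB-231 cells served as reference.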

Assay [8] addresses T2, NAD-dependent protein deacetylase sirtuin-3, mitochondrial (Homo sapiens). Nature of the assay: Activation of N-terminal his-tagged human SIRT3 (114 to 380 residues) deacylation activity expressed in Escherichia coli at 10 uM using ACS2-acK642 as substrate in presence of NAD+ by NADH oxidation-coupled enzymatic assay. Conditions: filed as activator. The gist of the method:
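Coupled PncA/GDH deacylation assay following NADPH oxidation to NADP+. 1.5 μM sirtuin, 50 μM substrate peptide, 100 μM NAD+, compound at 10 μM, 5% final DMSO. Isoform-specific physiological substrates: p53-acK381 (SIRT1), […] (SIRT2), ACS2-acK642 (SIRT3), CPS1-succK537 (SIRT5). Sirtuins expressed in E. coli, Ni-NTA purified, tag cleaved, then size-exclusion chromatography.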

In assay [9] the test system is CAL-62. Nature of the assay: Anticancer activity against human CAL-62 cells assessed as reduction in cell viability at 50 uM incubated for 24 to 48 hrs under normoxia condition by trypan blue exclusion assay. Conditions: time 24-48 hrs, TDE = time-dependent effect. The format is functional, cell-based. The gist of the method:
(§4)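 CAL-62 cells in RPMI 1640 with 10% FBS, treated with 50 μM compound (DMSO) for 24 and 48 h. Hypoxia induced with 200 μM CoCl2, kept in the medium during treatment. Viable cells counted by 0.4% trypan blue staining on a hemocytometer.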

Assay [10] concerns the target T2, NAD-dependent protein deacetylase sirtuin-3, mitochondrial (Homo sapiens). Nature of the assay: Activation of N-terminal his-tagged human SIRT3 (114 to 380 residues) deacylation activity expressed in Escherichia coli at 100 uM using ACS2-acK642 as substrate in presence of NAD+ by NADH oxidation-coupled enzymatic assay. Conditions: filed as activator. The gist of the method:
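Coupled PncA/GDH deacylation assay following NADPH oxidation to NADP+. 1.5 μM SIRT3 (E. coli-expressed, tag removed) with 50 μM ACS2-acK642 peptide and 100 μM NAD+, compound at 100 μM, 5% final DMSO.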

The subject of assay [11] is MDA-MB-231. Nature of the assay: Downregulation of MMP2 gene expression in human MDA-MB-231 cells at 50 uM incubated for 48 hrs under hypoxia condition by qRT-PCR analysis. In kind it is functional, cell-based. Put shortly:
as §3

In assay [12] the test system is MDA-MB-231. Nature of the assay: Downregulation of EPAS-1 expression in human MDA-MB-231 cells at 50 uM incubated for 48 hrs under hypoxia condition by Western blot analysis. The format is functional, cell-based. The gist of the method: as §2
Assay [13] relates to MDA-MB-231. Nature of the assay: Downregulation of HIF1alpha expression in human MDA-MB-231 cells at 50 uM incubated for 48 hrs under hypoxia condition by Western blot analysis. In kind it is functional, cell-based. The gist of the method: as §2
(A western blot detects proteins with antibodies after separation by electrophoresis.)

For assay [14], the system named is MDA-MB-231. Nature of the assay: Downregulation of MMP2 gene expression in human MDA-MB-231 cells at 50 uM incubated for 48 hrs by qRT-PCR analysis. The format is functional, cell-based. Put shortly:
as §1

For assay [15], the system named is CAL-62. Nature of the assay: Anticancer activity against human CAL-62 cells assessed as reduction in cell viability at 50 uM incubated for 24 to 48 hrs under hypoxia condition by trypan blue exclusion assay. In kind it is functional, cell-based. The following applies: time 24-48 hrs, TDE = time-dependent effect. The gist of the method: as §4

Turning to `CCOC(=O)C1=CN(C(=O)c2cc(OC)cc(OC)c2)C=C(C(=O)OCC)C1c1ccccc1`, the outcome in [1] and in assay [5] was inactive. The result (in the assay on MDA-MB-231 [2]; with CAL-62 [3]; in the assay with MDA-MB-231 [4]; with MDA-MB-231 [6]; in assay [7]; in the assay on MDA-MB-231 [11]) was Active. Moreover, the outcome in the assay on MDA-MB-231 [12], with MDA-MB-231 [13] and with MDA-MB-231 [14] was Active. In addition, the Activity in assay [8] was 149%; in the assay with CAL-62 [9], “Tde”; in assay [10] it was 178%; in the assay with CAL-62 [15], “Tde”.

Consider `CCOC(=O)C1=CN(C(=O)c2ccc(OC)c(OC)c2)C=C(C(=O)OCC)C1c1ccccc1`, for which the result in [1] and in assay [5] was inactive. Also, the result (in the assay on MDA-MB-231 [2]; in the assay with CAL-62 [3]; with MDA-MB-231 [4]; with MDA-MB-231 [6]; in assay [7]; with MDA-MB-231 [11]) was Active. Further, the result in the assay on MDA-MB-231 [12], with MDA-MB-231 [13] and in the assay with MDA-MB-231 [14] was Active. For the same molecule, the Activity in assay [8] is 158%; in the assay with CAL-62 [9] it was “Tde”; in assay [10], 387%; in the assay with CAL-62 [15] it was “Tde”.
